Experimental data as given in ChEMBL document CHEMBL1149694, “5-(3-Cyclopentyl-2-thioxo-2,3-dihydro-1H-benzimidazol-5-yl)-1-methyl-1H-pyrrole-2-carbonitrile: A novel, highly potent, selective, and orally active non-steroidal progesterone receptor agonist” (Bioorg Med Chem, 2007).
The source made the active and inactive calls. The calls are words filed in the database; no cut-off is given here.

Assays:
[1] = biological target: T1, Progesterone receptor (Homo sapiens) (UniProt P06401); test: (§1) Antagonist activity at progesterone receptor expressed in T47D cells assessed as inhibition of progesterone-induced alkaline phosphatase activity; assay type: functional, cell-based; settings: for inhibition: concentration not given here
T1 sequence (whole entry): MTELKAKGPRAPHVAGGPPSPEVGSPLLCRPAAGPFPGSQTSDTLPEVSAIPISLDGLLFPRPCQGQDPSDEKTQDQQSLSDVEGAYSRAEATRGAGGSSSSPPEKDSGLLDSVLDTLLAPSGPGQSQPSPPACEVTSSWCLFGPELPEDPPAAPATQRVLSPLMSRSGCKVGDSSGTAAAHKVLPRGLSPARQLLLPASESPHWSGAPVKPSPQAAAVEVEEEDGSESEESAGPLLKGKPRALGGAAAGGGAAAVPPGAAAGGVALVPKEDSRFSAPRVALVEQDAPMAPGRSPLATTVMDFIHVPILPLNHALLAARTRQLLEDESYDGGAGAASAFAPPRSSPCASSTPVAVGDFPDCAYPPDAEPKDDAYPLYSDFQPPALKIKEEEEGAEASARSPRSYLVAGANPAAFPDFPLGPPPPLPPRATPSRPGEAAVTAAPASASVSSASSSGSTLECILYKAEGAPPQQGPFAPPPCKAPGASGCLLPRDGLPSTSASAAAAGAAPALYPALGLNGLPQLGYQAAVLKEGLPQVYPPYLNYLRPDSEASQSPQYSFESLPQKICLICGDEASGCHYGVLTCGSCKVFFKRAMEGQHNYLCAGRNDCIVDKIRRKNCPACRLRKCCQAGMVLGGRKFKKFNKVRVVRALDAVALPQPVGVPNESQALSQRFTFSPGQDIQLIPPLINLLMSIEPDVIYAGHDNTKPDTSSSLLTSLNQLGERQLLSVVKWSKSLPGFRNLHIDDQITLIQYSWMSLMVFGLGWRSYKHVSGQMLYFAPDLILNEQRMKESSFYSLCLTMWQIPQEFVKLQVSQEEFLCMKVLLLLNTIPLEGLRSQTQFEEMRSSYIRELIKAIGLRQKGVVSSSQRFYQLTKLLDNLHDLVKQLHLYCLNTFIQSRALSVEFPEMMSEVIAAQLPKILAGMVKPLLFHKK
Outline: (§2)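 Human T47D breast carcinoma cells stimulated with 1 nM progesterone; compound inhibition of induced alkaline phosphatase activity. IC50 is 50% inhibition. Average of at least duplicate determinations.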

[2] = biological target: T2, Progesterone receptor (Homo sapiens, UniProt P06401); test: (§3) Agonist activity at progesterone receptor expressed in T47D cells by alkaline phosphatase assay; assay type: functional, cell-based
T2 sequence (P06401 whole entry): T1 sequence (whole entry)
Outline: (§4)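 Human T47D breast carcinoma cells; alkaline phosphatase activity measured. EC50 is the concentration giving 50% effect; efficacy shown in parentheses. Average of at least duplicate determinations.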

[3] = biological target: T1, Progesterone receptor (Homo sapiens); test: Agonist activity at progesterone receptor expressed in T47D cells relative to progesterone; assay type: functional, cell-based
Outline: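 Human T47D breast carcinoma cells; agonist mode; read-out is alkaline phosphatase activity; values are the average of at least duplicate determinations.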

[4] = biological target: T2, Progesterone receptor; test: Binding affinity to cytosolic PR in T47D cells by competition binding assay; assay type: cell-based
[5] = tested on: Cynomolgus monkey; test: Inhibition of ovulation-induced progesterone levels in po dosed cynamologous monkey; assay type: functional, Macaca fascicularis
Outline: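 Cynomolgus monkeys dosed orally once daily from day 2 to 28 of the menstrual cycle; vehicle 2% Tween 80/0.5% methylcellulose. Serum progesterone sampled three times weekly until the next menses. Ovulation inferred from the progesterone pattern.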

[6] = biological target: T2, Progesterone receptor; test: as §1; assay type: functional, cell-based; outline: as §2
[7] = biological target: T1, Progesterone receptor (Homo sapiens); test: as §3; assay type: functional, cell-based; outline: as §4
[8] = tested on: Rattus norvegicus; test: Effect on estrogen-induced synthesis of complement component C3 in sc dosed Sprague-Dawley rat uterus epithelial cells; assay type: functional, Epithelial cell
Outline: (§5)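 Adult ovariectomized Sprague–Dawley rats (60-day-old, surgery at least 8 days before dosing), groups of six, acclimated at least 72 h. Compound given once daily for 2 days, by sc injection or oral gavage, in 10% ethanol/corn oil. Ethinyl estradiol given orally on day 2. Uteri taken about 24 h later. C3 mRNA measured by Northern blot, normalized to 28S rRNA. Log-transformed ratios; Huber M-estimator.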

[9] = tested on: Rattus norvegicus; test: Effect on uterine decidualization in po dosed ovariectomized Sprague-Dawley rat after 7 days; assay type: organism-based; settings: 168 h
Outline: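 Ovariectomized mature Sprague–Dawley rats (~60-day-old, 230 g), groups of 4–5, dosed once daily for 7 days by gavage. Half-log dose steps. One uterine horn decidually stimulated; the contralateral horn is the control. Horns weighed about 24 h after the last dose. D-horn/C-horn ratio log-transformed; Huber M-estimator; ANOVA and nonlinear dose–response fitting.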

[10] = Terminal half life in rat at 1 mg/kg, iv; assay type: ADME, organism-based; set-up: dose 1 mg/kg, route intravenous; settings: in vivo
Outline: (§6)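 Female rats, single dose of 1 mg/kg given as IV bolus or orally. AUC0–∞, clearance, volume of distribution and terminal half-life taken from the IV arm. Oral exposure gives AUC0–∞; bioavailability from oral versus IV exposure.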

[11] = biological target: T3, Androgen receptor (Homo sapiens, UniProt P10275); test: Agonist activity at androgen receptor expressed in mouse fibroblast L929 cells by HRE-tk luciferase assay
T3 sequence (P10275 whole entry): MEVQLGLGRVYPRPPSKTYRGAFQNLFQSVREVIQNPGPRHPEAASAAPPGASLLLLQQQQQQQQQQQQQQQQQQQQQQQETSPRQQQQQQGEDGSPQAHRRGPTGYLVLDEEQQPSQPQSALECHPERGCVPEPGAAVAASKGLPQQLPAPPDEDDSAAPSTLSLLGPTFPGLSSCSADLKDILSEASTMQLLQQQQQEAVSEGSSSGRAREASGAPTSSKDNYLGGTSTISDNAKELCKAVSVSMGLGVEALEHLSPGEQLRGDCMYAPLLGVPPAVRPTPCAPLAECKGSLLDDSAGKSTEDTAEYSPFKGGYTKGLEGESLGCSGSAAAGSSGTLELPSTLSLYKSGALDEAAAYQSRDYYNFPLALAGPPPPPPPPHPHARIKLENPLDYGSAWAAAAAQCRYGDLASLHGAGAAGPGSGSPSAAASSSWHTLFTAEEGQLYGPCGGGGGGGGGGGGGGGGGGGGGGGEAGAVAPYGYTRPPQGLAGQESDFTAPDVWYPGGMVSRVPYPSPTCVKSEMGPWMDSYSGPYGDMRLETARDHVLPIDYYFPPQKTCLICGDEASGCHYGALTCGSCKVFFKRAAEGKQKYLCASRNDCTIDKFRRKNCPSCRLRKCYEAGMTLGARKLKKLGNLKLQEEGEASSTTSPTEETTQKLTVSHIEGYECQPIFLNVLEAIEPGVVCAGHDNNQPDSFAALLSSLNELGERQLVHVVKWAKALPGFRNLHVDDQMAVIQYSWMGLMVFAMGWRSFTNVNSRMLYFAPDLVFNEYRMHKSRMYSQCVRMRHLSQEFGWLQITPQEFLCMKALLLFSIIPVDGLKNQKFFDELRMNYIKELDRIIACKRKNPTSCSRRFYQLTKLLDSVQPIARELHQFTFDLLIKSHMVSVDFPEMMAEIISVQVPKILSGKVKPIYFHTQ

[12] = AUC (0 to infinity) in rat at 1 mg/kg, iv; assay type: ADME, organism-based; set-up: time infinity, dose 1 mg/kg, route intravenous; settings: plasma; outline: as §6
[13] = biological target: T3, Androgen receptor; test: Antagonist activity at androgen receptor expressed in mouse fibroblast L929 cells by HRE-tk luciferase assay
[14] = AUC (0 to infinity) in rat at 1 mg/kg, po; assay type: ADME, organism-based; set-up: time infinity, dose 1 mg/kg, route oral; settings: plasma; outline: as §6
[15] = tested on: Rattus norvegicus; test: Effect on estrogen-induced synthesis of complement component C3 in po dosed Sprague-Dawley rat uterus epithelial cells; assay type: functional; settings: Epithelial cell; outline: as §5
[16] = Clearance in rat at 1 mg/kg, iv; assay type: ADME, organism-based; set-up: dose 1 mg/kg, route intravenous; settings: in vivo; outline: as §6
[17] = biological target: T4, Glucocorticoid receptor (Homo sapiens, UniProt P04150); test: Agonist activity at glucocorticoid receptor expressed in L929 cells by HRE-tk luciferase assay
T4 sequence (P04150 whole entry): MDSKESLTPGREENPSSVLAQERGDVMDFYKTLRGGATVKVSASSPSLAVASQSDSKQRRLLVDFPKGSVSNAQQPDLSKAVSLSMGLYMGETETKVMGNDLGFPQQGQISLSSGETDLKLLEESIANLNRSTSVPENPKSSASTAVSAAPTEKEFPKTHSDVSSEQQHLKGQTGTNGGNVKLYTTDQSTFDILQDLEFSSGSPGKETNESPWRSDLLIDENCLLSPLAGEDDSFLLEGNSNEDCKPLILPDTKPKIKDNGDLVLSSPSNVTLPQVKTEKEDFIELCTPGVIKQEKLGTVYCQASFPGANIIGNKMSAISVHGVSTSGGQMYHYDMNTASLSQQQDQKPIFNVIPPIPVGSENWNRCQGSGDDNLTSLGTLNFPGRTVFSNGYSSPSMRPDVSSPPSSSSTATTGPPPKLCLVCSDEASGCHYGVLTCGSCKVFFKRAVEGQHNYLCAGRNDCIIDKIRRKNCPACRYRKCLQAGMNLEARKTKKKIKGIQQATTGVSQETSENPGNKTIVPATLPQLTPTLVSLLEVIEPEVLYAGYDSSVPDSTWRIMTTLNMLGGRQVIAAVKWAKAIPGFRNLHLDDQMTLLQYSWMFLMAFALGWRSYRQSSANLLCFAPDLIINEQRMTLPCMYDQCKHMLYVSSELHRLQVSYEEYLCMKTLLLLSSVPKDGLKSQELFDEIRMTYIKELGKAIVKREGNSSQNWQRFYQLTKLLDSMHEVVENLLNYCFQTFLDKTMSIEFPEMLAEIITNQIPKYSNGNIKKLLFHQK

[18] = Volume of distribution in rat at 1 mg/kg, iv; assay type: ADME, organism-based; set-up: dose 1 mg/kg, route intravenous; settings: in vivo; outline: as §6
[19] = Bioavailability in rat at 1 mg/kg, po; assay type: ADME, organism-based; settings: in vivo; outline: as §6
[20] = biological target: T4, Glucocorticoid receptor; test: Antagonist activity at glucocorticoid receptor expressed in L929 cells by HRE-tk luciferase assay

Structure (SMILES)	Activity [1]	EC50 [2] [µM]	Efficacy [3] [%]	further results
Fc1ccc(-c2ccc3[nH]c(=S)n(C4CCCC4)c3c2)cc1F	inactive	0.0625	75	
CCC(CC)n1c(=S)[nH]c2ccc(-c3ccc(C#N)n3C)cc21	inactive	0.001	70	
Fc1ccc(-c2ccc3[nH]c(=S)n(C4CCCC4)c3c2)cc1Cl	inactive	0.0493	55	
Cn1c(C#N)ccc1-c1ccc2[nH]c(=S)n(C3CCC3)c2c1	inactive	0.0005	70	
Cn1c(C#N)ccc1-c1ccc2[nH]c(=O)n(C3CCCC3)c2c1		> 3		IC50 [4]: 0.0262 µM
N#Cc1cc(F)cc(-c2ccc3[nH]c(=S)n(C4CCC4)c3c2)c1	inactive	0.0027	60	
Cn1c(C#N)ccc1-c1ccc2c(c1)C(C)(C)OC(=S)N2 [TANAPROGET]				ED100 [5]: 0.01 mg/kg
CCC(CC)n1c(=S)[nH]c2ccc(-c3ccc(F)c(Cl)c3)cc21				inhibition [1]: 60%; IC50 [6]: 0.0337 µM; Activity [7]: inactive
CCC(CC)n1c(=O)[nH]c2ccc(-c3ccc(C#N)n3C)cc21		> 3		IC50 [6]: 0.0117 µM
CCC(CC)n1c(=S)[nH]c2ccc(-c3cc(F)cc(C#N)c3)cc21		0.27	70	inhibition [1]: 50%; IC50 [6]: 0.0036 µM
CC(=O)[C@H]1CC[C@H]2[C@@H]3CCC4=CC(=O)CC[C@]4(C)[C@H]3CC[C@]12C [PROGESTERONE]	inactive			
Cn1c(C#N)ccc1-c1ccc2[nH]c(=O)n(C3CCC3)c2c1		> 3		
CC(=O)O[C@]1(C(C)=O)CC[C@H]2[C@@H]3C[C@H](C)C4=CC(=O)CC[C@]4(C)[C@H]3CC[C@@]21C [MEDROXYPROGESTERONE ACETATE]	inactive			ED5 [8]: 0.03 mg/kg
Cn1c(C#N)ccc1-c1ccc2[nH]c(=S)n(C3CCCC3)c2c1	inactive	0.0001	75	ED50 [9]: 0.02 mg/kg; half-life [10]: 4.4 h; EC50 [11]: > 10 µM; AUC(0-inf) [12]: 680 ng·h/mL; IC50 [13]: 1 µM; AUC(0-inf) [14]: 480 ng·h/mL; ED50 [15]: 0.003 mg/kg; clearance [16]: 25 mL/min/kg; ED100 [5]: 0.03 mg/kg; EC50 [17]: > 10 µM; IC50 [4]: 0.0004 µM; Vd [18]: 7.6 L/kg; bioavailability [19]: 71%; IC50 [20]: 0.099 µM
